{"source": "paper PMC4454367", "about": "(Environmental science & technology, 2015)", "key": {"[1]": {"system": "larvae of the tiger salamander", "conditions": "cited from earlier work"}, "[2]": {"molecular_target": "T1, A. mexicanum AHR (Ambystoma mexicanum, UniProt A0A0F6TLE0)", "T1 sequence (A0A0F6TLE0 1-853)": "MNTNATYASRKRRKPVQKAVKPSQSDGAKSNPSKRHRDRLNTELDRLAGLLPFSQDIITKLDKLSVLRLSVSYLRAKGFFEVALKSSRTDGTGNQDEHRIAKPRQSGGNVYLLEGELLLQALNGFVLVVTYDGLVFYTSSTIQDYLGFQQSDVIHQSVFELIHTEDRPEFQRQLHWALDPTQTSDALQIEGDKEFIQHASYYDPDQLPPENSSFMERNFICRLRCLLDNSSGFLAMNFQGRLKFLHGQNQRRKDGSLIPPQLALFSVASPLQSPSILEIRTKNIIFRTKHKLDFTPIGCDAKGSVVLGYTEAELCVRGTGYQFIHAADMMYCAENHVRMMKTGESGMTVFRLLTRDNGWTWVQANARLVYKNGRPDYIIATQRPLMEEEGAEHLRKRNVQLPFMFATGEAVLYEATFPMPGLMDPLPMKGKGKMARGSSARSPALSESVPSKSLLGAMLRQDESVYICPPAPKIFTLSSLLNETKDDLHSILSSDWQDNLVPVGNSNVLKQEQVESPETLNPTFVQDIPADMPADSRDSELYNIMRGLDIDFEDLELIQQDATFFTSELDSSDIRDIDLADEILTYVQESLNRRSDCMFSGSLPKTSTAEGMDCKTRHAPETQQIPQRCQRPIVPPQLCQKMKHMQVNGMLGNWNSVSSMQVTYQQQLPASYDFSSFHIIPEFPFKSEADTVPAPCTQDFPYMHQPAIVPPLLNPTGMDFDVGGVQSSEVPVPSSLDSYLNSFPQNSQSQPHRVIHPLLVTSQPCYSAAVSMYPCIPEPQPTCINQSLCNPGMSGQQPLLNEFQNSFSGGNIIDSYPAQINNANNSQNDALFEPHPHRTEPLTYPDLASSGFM", "assay": "Transactivation", "assay_type": "cell-based"}, "[3]": {"molecular_target": "AHR2 from zebrafish", "conditions": "TCDD binding; cited from earlier work"}, "[4]": {"system": "tern AHR", "conditions": "tern AHR (V325, A381) vs chicken AHR (I325, S381); cited from earlier work"}, "[5]": {"molecular_target": "T2, X. laevis AHR1β (Xenopus laevis, UniProt Q4QY30)", "T2 sequence (Q4QY30 1-834)": "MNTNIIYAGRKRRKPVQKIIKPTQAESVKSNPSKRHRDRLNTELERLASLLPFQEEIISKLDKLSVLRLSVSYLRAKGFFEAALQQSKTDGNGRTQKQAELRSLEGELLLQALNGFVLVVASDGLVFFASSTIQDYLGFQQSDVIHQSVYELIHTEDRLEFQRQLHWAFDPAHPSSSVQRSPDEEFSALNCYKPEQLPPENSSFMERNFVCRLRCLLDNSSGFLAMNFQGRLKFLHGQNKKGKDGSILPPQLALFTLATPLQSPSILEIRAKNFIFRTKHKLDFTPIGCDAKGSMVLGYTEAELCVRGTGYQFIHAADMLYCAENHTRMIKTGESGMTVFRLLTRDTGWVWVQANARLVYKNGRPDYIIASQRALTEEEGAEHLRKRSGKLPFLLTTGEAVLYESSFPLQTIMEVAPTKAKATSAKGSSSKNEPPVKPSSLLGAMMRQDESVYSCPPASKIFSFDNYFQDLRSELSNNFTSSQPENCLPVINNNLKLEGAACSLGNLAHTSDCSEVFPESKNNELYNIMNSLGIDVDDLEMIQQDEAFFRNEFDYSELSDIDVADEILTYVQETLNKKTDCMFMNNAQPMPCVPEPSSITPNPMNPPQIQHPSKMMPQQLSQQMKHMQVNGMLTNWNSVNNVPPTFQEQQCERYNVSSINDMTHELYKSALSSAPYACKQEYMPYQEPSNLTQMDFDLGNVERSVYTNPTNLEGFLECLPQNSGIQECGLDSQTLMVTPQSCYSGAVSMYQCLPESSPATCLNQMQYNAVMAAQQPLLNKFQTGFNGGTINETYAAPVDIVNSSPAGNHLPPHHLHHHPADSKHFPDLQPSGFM", "conditions": "cited from earlier work"}, "[6]": {"system": "chicken AHR", "conditions": "TCDD binding; cited from earlier work"}, "[7]": {"molecular_target": "T1, A. mexicanum AHR", "assay": "Velocity sedimentation analysis of [3H]TCDD binding, A. mexicanum AHR", "conditions": "2 nM [3H]TCDD, 18 h at 4°, sucrose gradients, in vitro synthesized AHR", "in_short": "(§1)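 AHR made in vitro from pCMVTNT in a rabbit reticulocyte coupled transcription/translation system, diluted 1:1 in MEDMDG buffer (pH 7.5, molybdate, glycerol, DTT), incubated 18 h at 4° with 2 nM [1,6-3H]TCDD. Run on 10–30% sucrose gradients at 65,000 rpm for 90 min with [14C]catalase marker. Fractions scintillation-counted; specific binding is peak fractions minus empty-vector lysate. Three replicates, mean ± standard error.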"}, "[8]": {"system": "mouse AHR", "conditions": "TCDD binding; cited from earlier work"}, "[9]": {"molecular_target": "T2, X. laevis AHR1β", "assay": "Velocity sedimentation analysis of [3H]TCDD binding, X. laevis AHR1β", "conditions": "2 nM [3H]TCDD, 18 h at 4°, sucrose gradients, in vitro synthesized AHR", "in_short": "as §1"}, "[10]": {"system": "zebrafish", "conditions": "cited from earlier work"}, "[11]": {"molecular_target": "X. laevis AHR1α", "conditions": "read-out: apparent Kd; TCDD binding; cited from earlier work"}, "[12]": {"molecular_target": "T2, X. laevis AHR1β", "assay": "Transactivation", "assay_type": "cell-based"}}, "note": "“And” between values parts separate entries of the source, which are not always exact repeats. Identical values can stand only once.", "data": [{"compound": "Clc1cc2c(cc1Cl)Oc1cc(Cl)c(Cl)cc1O2", "note": "[TCDD, 2,3,7,8-tetrachlorodibenzo-p-dioxin]", "values": [{"measurement": "nominal TCDD concentrations defined as sub-lethal", "setting": "[1]", "result": "up to 3.0 μg/L and ≤ 9.3 nM"}, {"measurement": "EC50 of A. mexicanum AHR relative to that of the mouse:frog chimera", "setting": "[2]; TCDD 24 h, fold greater than chimeric AHR", "result": "~300", "unit": "fold"}, {"measurement": "Kd", "setting": "[3]", "result": 1.1, "unit": "nM"}, {"measurement": "TCDD affinity of tern AHR, fold lower than the chicken AHR", "setting": "[4]", "result": 7, "unit": "fold"}, {"measurement": "Kd (saturability of TCDD binding)", "setting": "[5]", "result": "unsaturable"}, {"measurement": "Kd", "setting": "[6]", "result": 0.8, "unit": "nM"}, {"measurement": "Specific [3H]TCDD binding peak relative to mouse AHR or chimeric AHR", "setting": "[7]", "result": "one-tenth"}, {"measurement": "Kd", "setting": "[8]", "result": 2.4, "unit": "nM"}, {"measurement": "Specific [3H]TCDD binding peak relative to mouse AHR or chimeric AHR", "setting": "[9]", "result": "approximately one-tenth"}, {"measurement": "LC100", "setting": "[10]", "result": "no more than 1.55 nM"}, {"measurement": "Kd", "setting": "[11]", "result": 47.2, "unit": "nM"}]}, {"compound": "O=Cc1c2[nH]c3ccccc3c2cc2[nH]c3ccccc3c12", "note": "[FICZ, 6-formylindolo[3,2-b]carbazole]", "values": [{"measurement": "EC50", "setting": "[2]", "result": 0.45, "unit": "nM"}, {"measurement": "EC50 of axolotl AHR relative to that of the chimeric AHR", "setting": "[2]; FICZ 3 h exposure, fold greater than chimeric AHR", "result": "about 45 fold"}, {"measurement": "EC50", "setting": "[12]", "result": 0.14, "unit": "nM"}]}]}
